How the values were obtained:
[1] = biological target: T1, PAR1 (Homo sapiens, UniProt P25116); test: MEIRS cellular response of A431 cells to PAR1 activating peptide; assay type: cell-based
T1 sequence (P25116 22-425): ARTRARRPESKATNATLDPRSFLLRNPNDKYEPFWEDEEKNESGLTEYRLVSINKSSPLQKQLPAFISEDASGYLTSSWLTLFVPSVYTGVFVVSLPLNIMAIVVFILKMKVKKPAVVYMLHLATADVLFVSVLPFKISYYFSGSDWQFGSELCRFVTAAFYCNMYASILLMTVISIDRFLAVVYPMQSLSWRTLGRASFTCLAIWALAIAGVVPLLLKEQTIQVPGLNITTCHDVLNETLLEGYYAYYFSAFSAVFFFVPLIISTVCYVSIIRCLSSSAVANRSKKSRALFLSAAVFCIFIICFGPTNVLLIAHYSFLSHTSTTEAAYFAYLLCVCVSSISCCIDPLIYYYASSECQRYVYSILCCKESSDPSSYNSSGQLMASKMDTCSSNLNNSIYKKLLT
Method in brief: (§1)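 A431 cells (ATCC, passage <15) were seeded at ~500,000/mL in DMEM + 10% FBS on fibronectin-coated (10 μg/mL) metasurface wells and incubated overnight. Medium was then swapped to L15 + 1% antibiotic-antimycotic. One baseline spectrum preceded manual addition of peptide in L15. FTIR reflectance was taken at room temperature, every 4 min per well, for 1 h. Spectra were differenced from t = 0, and first-PC signals were extracted from the protein, plasmonic and lipid windows (mean ± standard error, n = 4).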

[2] = system: PAR1/PAR2; test: MEIRS cellular response of A431 cells to PAR peptides / control peptide; assay type: cell-based, human
Method in brief: as §1

[3] = system: A431 cells; test: Phase contrast imaging of cell spreading on coated metasurfaces; assay type: cell-based, human; details: Fig. S2
[4] = system: cells (cell type not given); details: among others, including collagen and PDL; cited from earlier work

## SFLLR-NH2
[1]; MEIRS PC1 signal
  course of cellular signal after maximal point: decreased right after the maximal point was reached
[1]; MEIRS PC1 signal, after peak
  duration of gradual decrease in cellular signal back to baseline level: about 30 min
[1]; MEIRS PC1 signal, Δt = 4 min, n = 4
  time of cellular signal peak after peptide addition: 8 to 12 min
[1]; as soon as the peptides were added
  initial change in cellular signal on addition of peptide: rapid increase in the cellular signal
[2]; 100 μM
  peak amplitude of cellular signal (SFLLR vs SLIGKV): similar

## fibronectin
[3]
  cell spreading, phase contrast morphology: cells spread well
[4]
  best coating material by electric impedance: often the best coating material

## VKGILS-NH2
[2]; MEIRS PC1 signal, n = 4
  cellular response to control peptide: very little response from the cells

Reference: publication PMC10159923 (Lab on a chip, 2023)
